For assay [1], the target named is T1, Tyrosine-protein phosphatase non-receptor type 1 (Homo sapiens, UniProt P18031).
T1 sequence (P18031 whole entry): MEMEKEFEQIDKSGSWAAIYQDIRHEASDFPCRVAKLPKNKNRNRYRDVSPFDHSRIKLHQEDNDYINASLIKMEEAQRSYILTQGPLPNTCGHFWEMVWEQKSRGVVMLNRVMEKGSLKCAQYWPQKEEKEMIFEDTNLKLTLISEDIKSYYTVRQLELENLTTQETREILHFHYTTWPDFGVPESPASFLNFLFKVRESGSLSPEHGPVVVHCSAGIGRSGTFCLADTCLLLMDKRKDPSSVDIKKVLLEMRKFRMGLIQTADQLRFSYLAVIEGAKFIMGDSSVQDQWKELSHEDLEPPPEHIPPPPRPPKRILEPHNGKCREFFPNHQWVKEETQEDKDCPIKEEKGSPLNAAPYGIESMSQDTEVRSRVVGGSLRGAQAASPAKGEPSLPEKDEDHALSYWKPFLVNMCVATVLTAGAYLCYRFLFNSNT
The experiment in a line: Inhibition of PTP1B assessed as p-nitrophenolate ion production pretreated for 10 mins measured after 30 mins. In outline: (§1)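 PTP1B was preincubated 10 min with compound, with and without 0.01% Triton X-100. Substrate was 10 mM pNPP in 50 mM HEPES pH 7.0 with 1 mM DTT and 2 mM EDTA. After 30 min at 37 °C the reaction was stopped with 0.1 N NaOH and A410 was read. Product was calculated with ε 1.78×10⁴ M⁻¹cm⁻¹. Sodium orthovanadate served as standard. IC50 came from dose–response curves.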

For assay [2], the target named is T2, Tyrosine-protein phosphatase non-receptor type 1 (Homo sapiens) (UniProt P18031).
T2 sequence (whole entry): T1 sequence (P18031 whole entry)
Description: Inhibition of PTP1B assessed as p-nitrophenolate ion production at 100 uM pretreated for 10 mins measured after 30 mins. In outline:
as §1

Assay [3] concerns the target Dipeptidyl peptidase 4 (Homo sapiens) (UniProt P27487). The experiment in a line: Inhibition of DPP4 at 100 uM after 15 mins by spectrofluorimeter. The essentials:
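DPP-IV activity was measured at 37 °C as Gly-Pro-AMC (30 µM) cleavage in Tris–HCl pH 7.4 with test compound. Fluorescence was read at excitation 355 nm and emission 460 nm. The initial rate was taken over the first 15 min.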

Assay [4] is described as follows: Inhibition of alpha-glucosidase at 100 uM after 3 mins. The essentials: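 α-Glucosidase (0.1 mg/mL, purified) was assayed in 67 mM sodium phosphate pH 6.8 with 1.0 mg/mL glutathione. The reaction was started with 3.0 mg/mL pNPG and followed at 405 nm every 30 s for 3 min.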
Assay [5] can be described thus: Inhibition of glycogen phosphorylase assessed as […] phosphate release at 100 uM after 30 mins. The essentials:
(§2)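 Glycogen phosphorylase was incubated with glycogen, glucose-1-phosphate, NaF and 5′-AMP for 30 min at 37 °C. The reaction was stopped with 10% TCA and 0.1 M sodium acetate. Samples were held overnight at 4 °C, then released Pi was measured.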

The target in assay [6] is T3, Glucose-6-phosphatase catalytic subunit 1 (Homo sapiens) (UniProt P35575).
T3 sequence (whole entry): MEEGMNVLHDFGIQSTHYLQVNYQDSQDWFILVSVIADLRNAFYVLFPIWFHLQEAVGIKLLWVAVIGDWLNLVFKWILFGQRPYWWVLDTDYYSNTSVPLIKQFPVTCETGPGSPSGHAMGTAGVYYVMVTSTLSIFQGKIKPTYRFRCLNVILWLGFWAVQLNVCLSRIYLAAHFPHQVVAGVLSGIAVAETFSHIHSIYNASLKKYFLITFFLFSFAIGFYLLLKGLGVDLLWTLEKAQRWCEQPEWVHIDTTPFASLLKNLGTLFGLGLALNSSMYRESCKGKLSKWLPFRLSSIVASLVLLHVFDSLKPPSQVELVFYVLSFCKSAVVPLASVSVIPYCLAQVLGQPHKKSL
Description: Inhibition of glucose-6-phosphatase assessed as inositol phosphate release at 100 uM after 30 mins. The conditions noted are these: in the assay text read “inorganic phosphate” for “inositol phosphate”. In outline:
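Glucose-6-phosphatase was assayed in 0.3 M citrate pH 6.0 with 28 mM EDTA, 14 mM NaF, 200 mM glucose-6-phosphate and enzyme protein. After 30 min at 37 °C the reaction was stopped with 10% TCA. Activity was expressed as µmol Pi released per min per mg protein.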

The subject of assay [7] is Rattus norvegicus. The experiment in a line: Antihyperglycemic activity in Sprague-Dawley albino rat streptozotocin-induced beta-cell damaged diabetic model assessed as decrease of blood glucose level at 100 mg/kg, po administered 30 mins before glucose challenge measured after 24 hrs by glucometer. It counts as functional. The arrangement: scale not given: the % may be the effect or the level left. In outline: (§3)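 Rats were made diabetic with streptozotocin 60 mg/kg ip in 100 mM citrate pH 4.5 after an overnight fast. Animals with glucose 144–270 mg/dl at 48 h were used, 5–6 per group. Compounds were given 100 mg/kg orally in 1.0% gum acacia. Sucrose 2.5 g/kg followed 30 min later. Glucose was read by glucostrips up to 300 min and at 24 h. Non-responders were excluded. Percent activity came from AUC versus control.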

Assay [8] deals with Rattus norvegicus. Description: Antihyperglycemic activity in Sprague-Dawley albino rat streptozotocin-induced beta-cell damaged diabetic model assessed as decrease of blood glucose level at 100 mg/kg, po administered 30 mins before glucose challenge measured after 5 hrs by glucometer. It counts as functional. The arrangement: scale not given: the % may be the effect or the level left. In outline: as §3

Assay [9] relates to Rattus norvegicus. The experiment in a line: Antihyperglycemic activity in Charles Foster-Wistar albino rat sucrose loaded model assessed as decrease of blood glucose level at 100 mg/kg, po administered 30 mins before glucose challenge measured up to 120 mins by glucometer. Type of assay: functional. The arrangement: scale not given: the % may be the effect or the level left. The conditions noted are these: in the assay text read “Sprague-Dawley” for “Charles Foster-Wistar”. In outline: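 Sprague–Dawley male rats with blood glucose 60–80 mg/dl, 5–6 per group, received 100 mg/kg orally as a suspension in 1.0% gum acacia; controls received vehicle. Sucrose 10.0 g/kg was given orally 30 min later. Glucose was read by glucometer at 30, 60, 90 and 120 min. Food was withheld. Percent activity came from AUC versus control.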

Assay [10] concerns Rattus norvegicus. The experiment in a line: Antidyslipidemic activity in Charles Foster rat assessed as reduction of Triton WR-1339-induced increase of blood total cholesterol level at 100 mg/kg, po after 18 hrs. Type of assay: functional. The arrangement: scale not given: the % may be the effect or the level left. The essentials: (§4)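 Hyperlipidemia induced by Triton WR-1339, 400 mg/kg ip, in adult male Charles Foster rats (200–225 g), five per group. Compounds were macerated in 0.2% w/v gum acacia, suspended in water and given 100 mg/kg po together with triton. Plasma was obtained by centrifugation at 2500g, 4 °C, 10 min and diluted 1:3 in saline. TC, PL and TG were measured by enzymatic methods.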

Assay [11] has as its system Rattus norvegicus. Description: Antidyslipidemic activity in Charles Foster rat assessed as reduction of Triton WR-1339-induced increase of blood phospholipid level at 100 mg/kg, po after 18 hrs. The arrangement: scale not given: the % may be the effect or the level left. It counts as functional. In outline:
as §4

Assay [12] concerns Rattus norvegicus. Description: Antidyslipidemic activity in Charles Foster rat assessed as reduction of Triton WR-1339-induced increase of blood triglyceride level at 100 mg/kg, po after 18 hrs. It counts as functional. The arrangement: scale not given: the % may be the effect or the level left. In outline:
as §4

A short description of assay [13]: Inhibition of glycogen phosphorylase assessed as inositol phosphate release after 30 mins. In outline:
as §2

Molecules are shown by their SMILES. Calls of active or inactive are those of the source. No cut-off for these calls is given here.

Chain of Dipeptidyl peptidase 4 (Homo sapiens) (P27487 whole entry, looked up): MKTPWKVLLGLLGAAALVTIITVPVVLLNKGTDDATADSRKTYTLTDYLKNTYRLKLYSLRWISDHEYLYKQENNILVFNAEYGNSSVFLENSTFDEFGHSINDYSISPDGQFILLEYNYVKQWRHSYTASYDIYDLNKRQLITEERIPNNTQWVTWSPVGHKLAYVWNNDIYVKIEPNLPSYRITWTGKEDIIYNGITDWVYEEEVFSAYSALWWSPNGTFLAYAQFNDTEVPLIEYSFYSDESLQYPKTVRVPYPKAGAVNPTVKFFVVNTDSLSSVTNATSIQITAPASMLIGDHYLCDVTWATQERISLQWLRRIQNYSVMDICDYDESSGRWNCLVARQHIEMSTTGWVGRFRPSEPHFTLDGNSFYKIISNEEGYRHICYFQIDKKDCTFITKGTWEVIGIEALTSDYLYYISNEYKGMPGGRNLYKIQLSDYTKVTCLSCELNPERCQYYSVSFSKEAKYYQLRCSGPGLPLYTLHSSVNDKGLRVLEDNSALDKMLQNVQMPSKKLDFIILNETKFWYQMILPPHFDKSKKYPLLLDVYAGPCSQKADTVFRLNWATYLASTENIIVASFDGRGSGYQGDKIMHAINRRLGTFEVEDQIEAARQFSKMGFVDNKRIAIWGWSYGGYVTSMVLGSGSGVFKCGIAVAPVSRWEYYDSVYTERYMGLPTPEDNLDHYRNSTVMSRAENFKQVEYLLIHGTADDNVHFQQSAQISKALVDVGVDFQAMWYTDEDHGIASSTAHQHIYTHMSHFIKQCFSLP

As for `CC1(C)CC(=O)C2=C(C1)NC(c1ccccc1)=CC2c1ccc(Cl)cc1` (stereo not given), in [1], the IC50 is 6.3 µM. Further, the inhibition in [2] is 84.9%; in [4], 12.1%; in assay [5] it was 5.89%; in [6], 7.16%. Also, in assay [3], the inhibition result is “inactive”. The Activity in the assay on Rattus norvegicus [7] is given as 16.4%; with Rattus norvegicus [8] it was 18.9%; in the assay with Rattus norvegicus [9], 23.5%; with Rattus norvegicus [10], -25.56%; in the assay with Rattus norvegicus [11], -22.47%; with Rattus norvegicus [12], -19.32%.
As to `CC1(C)CC(=O)C2=C(C1)NC(C(=O)O)=CC2c1ccc(Br)cc1` (stereo not given), the concentration for half-maximal inhibition (IC50) in assay [13] was 5.3 µM. Further, the inhibition in [2] was determined as 12.3%; in assay [5], 81.3%. Further, the inhibition entry in [3], in assay [4] and in assay [6] was “inactive” in each case. Further, the Activity with Rattus norvegicus [7] was determined as 13.6%; in the assay with Rattus norvegicus [8], 17.8%; with Rattus norvegicus [9] it was 31.7%.
`CC1(C)CC(=O)C2=C(C1)NC(c1ccccc1)=CC2c1ccc([N+](=O)[O-])cc1` (stereo not given): the concentration for half-maximal inhibition (IC50) in [1] was 6.1 µM. Also, the figures for the inhibition in assay [2] and in [4] were 84.7% and 22.4%, respectively. Further, the inhibition entry in assay [3], in assay [5] and in assay [6] was “inactive” in each case. Moreover, the Activity in the assay with Rattus norvegicus [9] came to 14.1%.
For the molecule `CCOC(=O)C1=CC(c2ccc(F)cc2)C2=C(CC(C)(C)CC2=O)N1` (stereo not given), in assay [1], the IC50 was determined as 4.7 µM. For the same molecule, the inhibition in assay [2] turned out to be 87.2%; in [3], 9.8%; in assay [4], 15.8%; in [5] it was 61.2%. The inhibition result in assay [6] is “inactive”. The values for the Activity in the assay on Rattus norvegicus [7], in the assay with Rattus norvegicus [8] and in the assay with Rattus norvegicus [9] were 23.4%, 24.8% and 35.9%, respectively.
As for `O=C1CCCC2=C1C(c1ccc(F)cc1)C=C(c1ccccc1)N2` (stereo not given), in assay [1], the IC50 was found to be 12.6 µM. Besides, the inhibition in [2] is 70.3%; in [5], 17.4%; in [6], 21.9%. Further, the inhibition entry in assay [3] and in assay [4] was “inactive” throughout. Besides, the Activity came out at 24.1% in the assay with Rattus norvegicus [7], 19.6% in the assay with Rattus norvegicus [8] and 34.5% with Rattus norvegicus [9].
As for `CCOC(=O)C1=CC(c2ccc(Br)cc2)C2=C(CC(C)(C)CC2=O)N1` (stereo not given), the IC50 in [1] amounted to 16.6 µM. Further, the inhibition in assay [2] was 65.6%; in [5] it was 49.3%. The inhibition result in assay [3], in [4] and in assay [6] was “inactive” each time. In addition, the Activity with Rattus norvegicus [9] is 11.4%.
Turning to `CC1(C)CC(=O)C2=C(C1)NC(c1ccccc1)=CC2c1ccco1` (stereo not given), the concentration for half-maximal inhibition (IC50) in assay [1] worked out at 7.7 µM. The inhibition in [2] is 82.5%; in assay [3] it was 18.6%; in assay [5], 18.9%; in [6], 11.4%. Moreover, the inhibition result in assay [4] was “inactive”. Further, the Activity in the assay with Rattus norvegicus [9] is reported as 14.6%.
With `Cc1ccc(C)c(OCCCC(C)(C)C(=O)O)c1` [GEMFIBROZIL], the values for the Activity with Rattus norvegicus [10], with Rattus norvegicus [11] and with Rattus norvegicus [12] were -37.56%, -39.43% and -36.21%, respectively.
`O=C1CCCC2=C1C(c1ccc(Cl)cc1)C=C(c1ccccc1)N2` (stereo not given): the inhibition in assay [2] was 24.7%; in assay [4] it was 27.9%; in assay [5] it was 19.3%; in assay [6] it was 8.21%. Further, the inhibition result in [3] is “inactive”. Also, the Activity with Rattus norvegicus [7] is 16.9%; in the assay on Rattus norvegicus [8] it was 12.9%; in the assay with Rattus norvegicus [9] it was 24.7%; in the assay on Rattus norvegicus [10], -6.7%; with Rattus norvegicus [11], -5.9%; with Rattus norvegicus [12], -7.89%.
In the case of `COc1ccc(C2C=C(c3ccccc3)NC3=C2C(=O)CC(C)(C)C3)cc1` (stereo not given), the IC50 in assay [1] worked out at 14.5 µM. Moreover, the inhibition in [2] was 71.8%; in [3], 8.6%. The inhibition result in assay [4], in assay [5] and in assay [6] was “inactive” in each case. The Activity in the assay on Rattus norvegicus [7] turned out to be 10.9%; in the assay on Rattus norvegicus [8] it was 8.8%; in the assay on Rattus norvegicus [9] it was 17.8%.
As to `Cc1ccc(C2=CC(c3ccccc3)C3=C(CC(C)(C)CC3=O)N2)cc1` (stereo not given), in [1], the IC50 turned out to be 19.6 µM. In addition, the inhibition in assay [2] was found to be 62.3%; in assay [5], 31.7%. For the same molecule, the inhibition entry in [3], in [4] and in assay [6] was “inactive” in each case. In addition, the Activity with Rattus norvegicus [9] is listed as 11.4%.
Regarding `CCOC(=O)C1(O)CC(c2ccc(F)cc2)C2=C(CC(C)(C)CC2=O)O1` (stereo not given), the results for the inhibition in assay [2] and in assay [5] were 5.3% and 14.9%, respectively. Further, the inhibition result in [3], in assay [4] and in assay [6] was “inactive” in each case. For the same molecule, the Activity is reported as 15.3% with Rattus norvegicus [9], -10.3% in the assay with Rattus norvegicus [10], -17.2% with Rattus norvegicus [11] and -8.2% in the assay with Rattus norvegicus [12].
For `CC1(C)CC(=O)C2=C(C1)NC(c1ccccc1)=CC2c1ccccc1` (stereo not given), the figures for the inhibition in assay [2], in [3] and in [4] were 41.8%, 12% and 34.3%, respectively. The inhibition entry in assay [5] and in [6] was “inactive” each time. Moreover, the Activity in the assay with Rattus norvegicus [7] was 13.3%; in the assay on Rattus norvegicus [8], 17.3%; with Rattus norvegicus [9], 24.9%; with Rattus norvegicus [10] it was -17.89%; with Rattus norvegicus [11], -19.23%; with Rattus norvegicus [12], -16.45%.

Values taken from ChEMBL document CHEMBL1165941, “Design and synthesis of 2,4-disubstituted polyhydroquinolines as prospective antihyperglycemic and lipid modulating agents” (Bioorg Med Chem, 2010).
